Assay results: PubChem BioAssay
Inconclusive results are not listed. The source made the active and inactive calls.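 The calls were made as follows, unless noted: active = cell viability at or below a set limit in both duplicate runs, the limit being the all-compound median minus 4 SD (cut at about 23% in these data, passing the limit was not always enough); inconclusive = no clear call, values can overlap the other calls; inactive = the rest.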

Tests used:
[1] = S. cerevisiae growth inhibition in permissive medium (OD615), pilot counter-assay for S. cerevisiae lifespan shortening project, permissive growth control (AID 705;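 active = growth inhibition above 25% in both replicates, a cutoff set 3 SD above the mean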); settings: OD615, 24 h, at 10 µM, active compounds read high
How it was run: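 Timing: 24 h exposure, 30 °C / Material: Saccharomyces cerevisiae strain carrying genetically modified DeaD replicative-lifespan system / Signal: OD at 615 nm / Compound: 10 µM single dose, 0.25% DMSO / Medium: SC raffinose/galactose permissive medium / Evaluation: reduction in yeast growth (OD615)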

[2] = S. cerevisiae growth inhibition in restrictive medium, OD615, pilot screen, restrictive growth control, yeast lifespan reduction project (AID 706;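 active = growth inhibition above a set limit, 3 SD over mean compound inhibition, in both replicates, cut at about 43% in these data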;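 also: modified DeaD lifespan yeast strain shifted to restrictive glucose medium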); settings: OD615, 48 h, at 10 µM, active compounds read high
How it was run: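 System: Engineered S. cerevisiae DeaD strain | Detection: OD615 | Buffer or medium: CSMM-D glucose medium | Doses: 10 µM compound, 0.25% DMSO | Timing: 4 h pre-growth plus 48 h compound exposure, 30 °C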

[3] = doxorubicin toxicity protection in MRP-1 cells – H69AR cells, CellTiter-Glo, duplicate, MRP-1 activator project, pilot screen (AID 807;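 active = viability increase at or above a cutoff of the median across tested compounds plus 3 SD, cut at about 8.5% in these data, passing the limit was not always enough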;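 also: compound pretreatment 18-22 h then 72 h combined with doxorubicin; 0% = doxorubicin alone and 100% = vehicle without doxorubicin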); settings: H69AR viability with doxorubicin, CellTiter-Glo luminescence; at 10 µM; active compounds read high
[4] = viability of HCT116 without oncogenic beta-catenin – human colon tumor cells, pilot screen (AID 823); settings: HCT116 beta-catenin knockout viability, CellTiter-Glo, 60 h; at 10 µM; active compounds read low;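 also: 0% = wells killed by 20 µM Hyamine and 100% = untreated DMSO cell wells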
[5] = viability of PTEN-null HCT116 cells – cell-based, HCT116 clonal line, CellTiter-Glo, pilot screen (AID 824;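 active = viability at or below 27.92% in each of two runs, the all-compound median minus 4 SD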;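 also: 0% = 20 µM Hyamine control and 100% = vehicle cell control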); settings: HCT116 PTEN-deleted viability, 60 h, at 10 µM, active compounds read low
[6] = RAM pathway blockade in budding yeast – dse1pr::URA3 reporter, 5-FOA selection, pilot screen (AID 869;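 active = inhibition over a set limit, the all-compound mean plus 3 SD, in both replicate runs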;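 also: 0% = DMSO wells with no growth and 100% = 10 µM 1-NA-PP1 with full growth; RAM network block rescues cells from 5-FOA so hits raise OD615 growth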); settings: S. cerevisiae dse1pr::URA3 5-FOA growth, OD615, 2 d; at 10 µM; active compounds read high; strain carries analog-sensitive mutant Cbk1 kinase
[7] = RAM signaling pathway blockade in yeast – S. cerevisiae, Pdr1DBD-CYC8 efflux-inhibited sensitized strain, primary screen (AID 1298;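 active = RAM network inhibition above 8.4% in each of two replicates, 3 SD over the compound average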;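 also: 0% = DMSO untreated cells without growth and 100% = 10 µM 1-NA-PP1 full growth; higher means more yeast growth rescued from 5-FOA killing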); settings: S. cerevisiae cbk1-as DSE1-URA3 strain, 5-FOA growth OD615, 2 d; at 50 µM; active compounds read high

COc1cc(C2C(C(=O)c3cccs3)=C(O)C(=O)N2Cc2ccco2)cc(OC)c1OC (stereo not given)
inactive: growth inhibition [1] -6.95% | growth inhibition [2] -3.81% | viability increase [3] -4.93% | viability [4] 93.1% | viability [5] 92.4% | inhibition [6] 2.94% | RAM network inhibition [7] 5%

Cn1cc(CC(=O)NCCCN2CCCC2=O)c2ccccc21
inactive: growth inhibition [1] -3.36% | growth inhibition [2] -11.5% | viability increase [3] -1.83% | viability [4] 99.3% | viability [5] 87.3% | inhibition [6] 0.77% | RAM network inhibition [7] -0.89%

C=CCOC(=O)C1=C(C)NC(=O)NC1/C=C/c1ccccc1 (stereo not given)
inactive: growth inhibition [1] -5.98% | growth inhibition [2] -13.1% | viability increase [3] -0.12% | viability [4] 92.5% | viability [5] 95% | inhibition [6] 2.77% | RAM network inhibition [7] 8.11%

COc1ccc(C(c2sc3ncnn3c2O)N2CC(C)OC(C)C2)cc1OC (stereo not given)
inactive: growth inhibition [1] 0.335% | growth inhibition [2] -6.37% | viability increase [3] -1% | viability [4] 102% | viability [5] 87.3% | inhibition [6] 0.55% | RAM network inhibition [7] 0.12%

CCOC(=O)C1CCCN(C(=O)c2cc3c(=O)n(C)c4ccccc4c3n2C)C1 (stereo not given)
inactive: growth inhibition [1] -1.98% | growth inhibition [2] 0.3% | viability increase [3] -3.5% | viability [4] 94.2% | viability [5] 92.7% | inhibition [6] 0.67% | RAM network inhibition [7] -0.46%

O=C(C1CC(=O)N(C2CCCC2)C1)N1CCN(c2ccc(F)cc2)CC1 (stereo not given)
inactive: growth inhibition [1] -1.42% | growth inhibition [2] 1.6% | viability increase [3] 0.11% | viability [4] 94.3% | viability [5] 95.2% | inhibition [6] 1.39% | RAM network inhibition [7] 2.53%

CN(C)Cc1nc2c([nH]1)c(=O)n(C)c(=O)n2C
inactive: growth inhibition [1] -6.75% | growth inhibition [2] -18% | viability increase [3] -1.31% | viability [4] 95.1% | viability [5] 92.7% | inhibition [6] 1% | RAM network inhibition [7] 4.51%

O=C(Nc1cccc(F)c1)c1ccc(S(=O)(=O)N2CCCC2)cc1
inactive: growth inhibition [1] -3.88% | growth inhibition [2] 0% | viability increase [3] 1.26% | viability [4] 101% | viability [5] 97% | inhibition [6] 1.78% | RAM network inhibition [7] -0.43%

COC(=O)c1cc(COc2ccc3oc(C)c(C(=O)OC)c3c2)c(C)o1
inactive: growth inhibition [1] 4.47% | growth inhibition [2] -14.8% | viability increase [3] 0.77% | viability [4] 74.4% | viability [5] 74.5% | inhibition [6] 2.19% | RAM network inhibition [7] 3.15%

CCOC(=O)N1CCN(C(=O)c2cc(C)no2)CC1
inactive: growth inhibition [1] -9.98% | growth inhibition [2] -7.27% | viability increase [3] 1.34% | viability [4] 104% | viability [5] 109% | inhibition [6] 1.04% | RAM network inhibition [7] 2.19%

COc1cccc(-n2c(=O)[nH]cc(C(=O)Nc3ccc(NC(C)=O)cc3)c2=O)c1
inactive: growth inhibition [1] -13.3% | growth inhibition [2] 4% | viability increase [3] 0.63% | viability [4] 106% | viability [5] 96.6% | inhibition [6] 3.3% | RAM network inhibition [7] 4.32%

Cc1ccc(C)c(N2CCN(C(=O)C3CCCN(S(=O)(=O)c4cnc[nH]4)C3)CC2)c1 (stereo not given)
inactive: growth inhibition [1] 5.12% | growth inhibition [2] -0.49% | viability increase [3] 2.66% | viability [4] 94.9% | viability [5] 95.4% | inhibition [6] 2.12% | RAM network inhibition [7] -0.52%

Cc1cc(C)c2c3c(c(-c4ccccc4)n2n1)c(=O)n(C)c(=O)n3C
inactive: growth inhibition [1] -9.68% | growth inhibition [2] -1.79% | viability increase [3] -1.8% | viability [4] 101% | viability [5] 94% | inhibition [6] 2.26% | RAM network inhibition [7] 5.77%

COc1ccccc1C1C(C(N)=O)=C(C)Nc2nc(-c3ccc(Cl)cc3)nn21 (stereo not given)
inactive: growth inhibition [1] -5.66% | growth inhibition [2] 0.335% | viability increase [3] -1.26% | viability [4] 95% | viability [5] 92.4% | inhibition [6] -0.455% | RAM network inhibition [7] -1.72%

O=C1NCCCC1C(=O)N1CCN(C(c2ccccc2)c2ccccc2)CC1 (stereo not given)
inactive: growth inhibition [1] 6.11% | growth inhibition [2] 11.2% | viability increase [3] 1% | viability [4] 98.5% | viability [5] 94.3% | inhibition [6] 0.65% | RAM network inhibition [7] 7.67%

Cc1cccn2cc(-c3ccc(F)cc3)nc12
inactive: growth inhibition [1] 1.97% | growth inhibition [2] 15.1% | viability increase [3] -4.81% | viability [4] 87.2% | viability [5] 82.9% | inhibition [6] 1.56% | RAM network inhibition [7] -1.54%

O=C(Cn1nnc(-c2ccccc2F)n1)Nc1cccc2ncccc12
inactive: growth inhibition [1] 1.42% | growth inhibition [2] -14.2% | viability increase [3] -2.32% | viability [4] 103% | viability [5] 98% | inhibition [6] 1.36% | RAM network inhibition [7] 2.23%

Cc1ccc(OCCCN(C)C)c(Br)c1
inactive: growth inhibition [1] -0.99% | growth inhibition [2] -6.73% | viability increase [3] -1.22% | viability [4] 89.1% | viability [5] 87.7% | inhibition [6] 1.03% | RAM network inhibition [7] 2.05%

Cc1ccc2cc(CCNC(=O)CC(C)C)c(=O)[nH]c2c1
inactive: growth inhibition [1] -7.75% | growth inhibition [2] -0.53% | viability increase [3] 0.14% | viability [4] 105% | viability [5] 103% | inhibition [6] 1.69% | RAM network inhibition [7] 3.87%

Cc1ccc2c(c1)NCC(C(=O)NC1CCC(C)CC1)O2 (stereo not given)
inactive: growth inhibition [1] -10.3% | growth inhibition [2] -4.18% | viability increase [3] 1.52% | viability [4] 98.4% | viability [5] 91.4% | inhibition [6] 1% | RAM network inhibition [7] 5.26%

O=C(c1ccc(Cn2c(=O)[nH]c3ccccc3c2=O)cc1)N1CCN(c2ccccn2)CC1
inactive: growth inhibition [1] -11.8% | growth inhibition [2] -8.79% | viability increase [3] -2.12% | viability [4] 93.1% | viability [5] 78.6% | inhibition [6] 0.23% | RAM network inhibition [7] 8.38%

Cc1ccc(N2CC(c3nc4ccccc4n3C)CC2=O)cc1C (stereo not given)
inactive: growth inhibition [1] -4.58% | growth inhibition [2] -2.28% | viability increase [3] -1.22% | viability [4] 103% | viability [5] 105% | inhibition [6] 0.94% | RAM network inhibition [7] 3.07%

COC(=O)C1C(O)=C(C=NCC(C)N=CC2=C(O)C(C(=O)OC)C(C)(C)CC2=O)C(=O)CC1(C)C (stereo not given)
inactive: growth inhibition [1] -4.88% | growth inhibition [2] -3.87% | viability increase [3] -0.55% | viability [4] 92.4% | viability [5] 93.7% | inhibition [6] 2.5% | RAM network inhibition [7] 0.9%

O=c1oc(-c2cccnc2)nc2ccccc12
inactive: growth inhibition [1] -8.07% | growth inhibition [2] -3.38% | viability increase [3] -0.21% | viability [4] 107% | viability [5] 96.1% | inhibition [6] 0.595% | RAM network inhibition [7] -0.11%

O=C(c1ccc(CS(=O)(=O)c2ccc(Br)cc2)o1)N1CCN(c2ccccn2)CC1
inactive: growth inhibition [1] -5.91% | growth inhibition [2] -14.9% | viability increase [3] -3.76% | viability [4] 98.8% | viability [5] 84.4% | inhibition [6] 1.34% | RAM network inhibition [7] 4.8%

CC(C)N(Cc1nc(-c2ccccc2)no1)C(=O)COc1ccccc1
inactive: growth inhibition [1] -12% | growth inhibition [2] -11.7% | viability increase [3] -3.65% | viability [4] 88.2% | viability [5] 89.7% | inhibition [6] 1.03% | RAM network inhibition [7] 3.19%

O=C(CN1CCOc2ccccc21)NCc1ccc(Cl)cc1
inactive: growth inhibition [1] -36.4% | growth inhibition [2] -1.02% | viability increase [3] -6.71% | viability [4] 90.8% | viability [5] 81.6% | inhibition [6] 0.665% | RAM network inhibition [7] -0.68%

COc1ccc(OC)c(CCNC(=O)Cn2sc3nc(C)cc(C)c3c2=O)c1
inactive: growth inhibition [1] 18.3% | viability increase [3] -8.04% | inhibition [6] 1.38% | RAM network inhibition [7] 11.3%
active: growth inhibition [2] 70.4% | viability [4] 2.27% | viability [5] 4.4%

O=C1CC2CS(=O)(=O)CC2N1C1CCCCC1 (stereo not given)
inactive: growth inhibition [1] -8.38% | growth inhibition [2] -13.2% | viability increase [3] -0.5% | viability [4] 107% | viability [5] 96% | inhibition [6] 0.495% | RAM network inhibition [7] 2.85%

Cc1occc1C(=O)NC1CCCCCC1
inactive: growth inhibition [1] -17.9% | growth inhibition [2] -9.95% | viability increase [3] -0.64% | viability [4] 95.5% | viability [5] 96.6% | inhibition [6] -0.355% | RAM network inhibition [7] -0.22%

CSc1nnc(Cn2c(=O)sc3ccccc32)n1-c1ccccc1
inactive: growth inhibition [1] -2.55% | growth inhibition [2] 3.38% | viability increase [3] -0.84% | viability [4] 104% | viability [5] 102% | inhibition [6] 2.03% | RAM network inhibition [7] 2.08%

O=C(NCCCN1CCCC1=O)c1ccccc1NS(=O)(=O)c1ccc(F)cc1
inactive: growth inhibition [1] -7.5% | growth inhibition [2] -22% | viability increase [3] -2.44% | viability [4] 88.9% | viability [5] 94.1% | inhibition [6] 1.57% | RAM network inhibition [7] 5.37%

CCn1cc(Cl)c(C(=O)Nc2nc3ccccc3n2CCN2CCCCC2)n1
inactive: growth inhibition [1] -5% | growth inhibition [2] 13.4% | viability increase [3] -4.57% | viability [4] 88.8% | viability [5] 92.2% | inhibition [6] 0.905% | RAM network inhibition [7] 2.98%

CCc1ccc(Cn2nnc(C(=O)Nc3cccc(C)c3)c2N)cc1
inactive: growth inhibition [1] -7.21% | growth inhibition [2] -2.92% | viability increase [3] -0.67% | viability [4] 102% | viability [5] 95.9% | inhibition [6] 3.39% | RAM network inhibition [7] 8.18%

COc1ccc(-n2c(Cc3cccn3C)nnc2SCC(=O)N2CCOCC2)cc1
inactive: growth inhibition [1] 3.14% | growth inhibition [2] 10.2% | viability increase [3] -1.11% | viability [4] 103% | viability [5] 96% | inhibition [6] 1.11% | RAM network inhibition [7] 0.98%
